Assay type in all cases: functional
The subject of experiment [1] is Escherichia coli. The experiment in a line: Antibacterial activity against Escherichia coli K12 PhoU wild type W3110 at 6 ug/ml after 48 hrs by disc diffusion method. The procedure, abridged:
(§1)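 Kirby-Bauer disc assay. Log-phase LB culture (10⁸ bacteria) was spread for confluent growth on LB agar. 7 mm nitrocellulose discs soaked in antibiotic at the listed concentrations were laid on the agar. Inhibition zone diameter (mm) was measured after 48 h at 37°C.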
For orientation: In agar diffusion tests the substance spreads into inoculated agar from a disc or well.

Experiment [2] concerns Escherichia coli. The experiment can be described thus: Antibacterial activity against Escherichia coli K12 mutant JHU313 at 6 ug/ml after 48 hrs by disc diffusion method. The essentials:
(§2)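 Kirby-Bauer disc assay: log-phase LB culture was spread on LB agar for confluent growth. 7-mm nitrocellulose discs were soaked in antibiotic at the listed concentration and placed on the agar. After 48 h at 37°C, the diameter of the inhibition zone was measured in mm.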

For experiment [3], the system named is Escherichia coli. The experiment in a line: Antibacterial activity against Escherichia coli K12 mutant JHU313 containing plasmid PhoU at 6 ug/ml after 48 hrs by disc diffusion method. The procedure, abridged: as §2
Experiment [4] concerns Escherichia coli. The experiment in a line: Antibacterial activity against Escherichia coli K12 containing deletion deltaphoU mutant assessed as cell count in log phase at 100 ug/ml after 5 hrs. The essentials:
(§3)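 Wild-type W3110-derived deletion mutants were made by the Datsenko–Wanner method. Log-phase or stationary-phase cultures were exposed to ampicillin 100 μg/ml in MOPS minimal medium at pH 5.0, at 37°C without shaking. Aliquots were taken at set times, washed in saline and plated on LB for viable CFU/ml.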

Experiment [5] relates to Escherichia coli. The experiment can be described thus: Antibacterial activity against Escherichia coli K12 containing PhoU mutant assessed as cell count in stationary phase at 100 ug/ml after 1 day. The essentials:
(§4)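 Log-phase or stationary-phase cultures were exposed to ampicillin (100 μg/ml) or norfloxacin (3 μg/ml) in MOPS minimal medium, pH 5.0, at 37°C without shaking, for 5 h to 10 days. Aliquots were saline-washed and plated on LB for CFU/ml.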

The subject of experiment [6] is Escherichia coli. The experiment in a line: Antibacterial activity against Escherichia coli K12 containing deletion deltaphoR mutant assessed as cell count in stationary phase at 100 ug/ml after 24 hrs. The essentials:
as §3

The test system of experiment [7] is Escherichia coli. The experiment in a line: Antibacterial activity against Escherichia coli K12 containing deletion deltaphoBR mutant assessed as cell count in log phase at 100 ug/ml after 24 hrs. The essentials: (§5)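 Deletion mutants were made by the Datsenko–Wanner method. Log-phase or stationary-phase cultures were exposed to ampicillin at 100 μg/ml. CFU/ml was determined at the start and after 5, 24 and 72 h of exposure.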

Experiment [8] relates to Escherichia coli. The experiment in a line: Antibacterial activity against Escherichia coli K12 mutant JHU313 containing plasmid PhoU at 100 ug/ml after 48 hrs by disc diffusion method. The essentials: as §2
Experiment [9] deals with Escherichia coli. The experiment can be described thus: Antibacterial activity against Escherichia coli K12 mutant JHU313 containing plasmid vector at 100 ug/ml after 48 hrs by disc diffusion method. The procedure, abridged: as §2
The subject of experiment [10] is Escherichia coli. The experiment in a line: Antibacterial activity against Escherichia coli K12 PhoU wild type W3110 at 25 ug/ml after 48 hrs by disc diffusion method. The procedure, abridged:
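Kirby-Bauer disc assay. Log-phase LB broth culture (10⁸ bacteria) was spread on LB agar for confluent growth. 7 mm nitrocellulose discs soaked in antibiotic solution at the listed concentration were placed on the agar. Inhibition zone diameter (mm) was measured after 48 h at 37°C.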

The subject of experiment [11] is Escherichia coli. The experiment in a line: Antibacterial activity against Escherichia coli K12 mutant JHU313 containing plasmid PhoU at 25 ug/ml after 48 hrs by disc diffusion method. The procedure, abridged: as §2
Experiment [12] relates to Escherichia coli. The experiment in a line: Antibacterial activity against Escherichia coli K12 mutant JHU313 containing plasmid vector at 25 ug/ml after 48 hrs by disc diffusion method. The essentials:
(§6)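 Kirby-Bauer paper-disc assay: log-phase E. coli (10⁸ bacteria) grown in LB broth, spread on LB agar for confluent growth; 7 mm nitrocellulose discs soaked with antibiotic solution at the listed concentration (μg/ml) placed on surface; incubated 37°C for 48 h; diameter of growth-inhibition zone measured in mm. Strain is the phoU transposon mutant transformed by electroporation with empty vector control.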

The subject of experiment [13] is Escherichia coli. The experiment can be described thus: Antibacterial activity against Escherichia coli K12 PhoU wild type W3110 assessed as cell count in log phase at 100 ug/ml after 5 hrs. The essentials: (§7)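 Log-phase or stationary-phase cultures exposed to ampicillin 100 μg/ml in MOPS minimal medium (pH 5.0) at 37°C without shaking, for 5 h up to 10 days. Aliquots were taken at each time point, washed in saline and plated on LB plates for viable CFU/ml.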

The test system of experiment [14] is Escherichia coli. The experiment in a line: Antibacterial activity against Escherichia coli K12 PhoU wild type W3110 assessed as cell count in log phase at 100 ug/ml after 1 week. The procedure, abridged:
as §7

In experiment [15] the test system is Escherichia coli. The experiment can be described thus: Antibacterial activity against Escherichia coli K12 containing deletion deltaphoBR mutant assessed as cell count in log phase at 100 ug/ml after 5 hrs. The procedure, abridged:
as §5

The subject of experiment [16] is Escherichia coli. The experiment can be described thus: Antibacterial activity against Escherichia coli K12 containing deletion deltahipA mutant assessed as cell count in log phase at 100 ug/ml after 5 hrs. The procedure, abridged: as §5
The subject of experiment [17] is Escherichia coli. The experiment can be described thus: Antibacterial activity against Escherichia coli K12 containing deletion deltahipA mutant assessed as cell count in stationary phase at 100 ug/ml after 5 hrs. The procedure, abridged: as §5
Experiment [18] deals with Escherichia coli. The experiment can be described thus: Antibacterial activity against Escherichia coli K12 PhoU wild type W3110 assessed as cell count in stationary phase at 3 ug/ml after 1 day. The procedure, abridged:
as §4

Experiment [19] deals with Escherichia coli. The experiment in a line: Antibacterial activity against Escherichia coli K12 containing deletion deltaphoU mutant assessed as cell count in log phase at 3 ug/ml after 1 day. The procedure, abridged:
(§8)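 Log-phase or stationary-phase cultures of the ΔphoU deletion mutant (Datsenko–Wanner construction) were exposed to norfloxacin 3 μg/ml in MOPS minimal medium, pH 5.0, at 37°C without shaking, for up to 10 days. Sampled aliquots were washed in saline and plated on LB agar for CFU/ml.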

For experiment [20], the system named is Escherichia coli. The experiment in a line: Antibacterial activity against Escherichia coli K12 containing deletion deltaphoU mutant assessed as cell count in stationary phase at 3 ug/ml after 1 day. The essentials: as §8
In experiment [21] the test system is Escherichia coli. The experiment can be described thus: Antibacterial activity against Escherichia coli K12 containing deletion deltaphoU mutant assessed as cell count in log phase at 3 ug/ml after 3 days. The essentials: as §8
The test system of experiment [22] is Escherichia coli. The experiment can be described thus: Antibacterial activity against Escherichia coli K12 containing PhoU mutant assessed as cell count in log phase at 3 ug/ml after 5 days. The procedure, abridged: as §4
For experiment [23], the system named is Escherichia coli. The experiment can be described thus: Antibacterial activity against Escherichia coli K12 PhoU wild type W3110 at 4 ug/ml after 48 hrs by disc diffusion method. The procedure, abridged: as §1
Experiment [24] relates to Escherichia coli. The experiment can be described thus: Antibacterial activity against Escherichia coli K12 containing deletion deltaphoU mutant assessed as cell count in log phase at 3 ug/ml after 5 days. The procedure, abridged: as §8
For experiment [25], the system named is Escherichia coli. The experiment can be described thus: Antibacterial activity against Escherichia coli K12 mutant JHU313 containing plasmid vector at 2 ug/ml after 48 hrs by disc diffusion method. The procedure, abridged: as §2
Experiment [26] relates to Escherichia coli. The experiment in a line: Antibacterial activity against Escherichia coli K12 mutant JHU313 containing plasmid vector at 0.1 ug/ml after 48 hrs by disc diffusion method. The procedure, abridged: as §2
Experiment [27] concerns Escherichia coli. The experiment in a line: Antibacterial activity against Escherichia coli K12 mutant JHU313 containing plasmid vector at 4 ug/ml after 48 hrs by disc diffusion method. The procedure, abridged:
as §6

Experiment [28] relates to Escherichia coli. The experiment can be described thus: Antibacterial activity against Escherichia coli K12 containing deletion deltaphoU mutant assessed as cell count in stationary phase at 3 ug/ml after 5 hrs. The essentials: as §8
Experiment [29] deals with Escherichia coli. The experiment in a line: Antibacterial activity against Escherichia coli K12 PhoU wild type W3110 assessed as cell count in log phase at 3 ug/ml after 1 day. The essentials: as §4
For experiment [30], the system named is Escherichia coli. The experiment in a line: Antibacterial activity against Escherichia coli K12 containing deletion deltaphoU mutant assessed as cell count in stationary phase at 3 ug/ml after 10 days. The procedure, abridged: as §8

The structures appear in SMILES notation.

On to `CC1(C)S[C@@H]2[C@H](NC(=O)[C@H](N)c3ccccc3)C(=O)N2[C@H]1C(=O)O` [AMPICILLIN], for which the inhibition zone (IZ) in the experiment with Escherichia coli [1] was 25 mm; in the experiment with Escherichia coli [2] it was 30 mm; in the experiment on Escherichia coli [3], 32 mm; with Escherichia coli [8] it was 40 mm; in the experiment with Escherichia coli [9], 45 mm; in the experiment on Escherichia coli [10], 28 mm. In addition, the results for the inhibition zone (IZ) in the experiment on Escherichia coli [11] and in the experiment with Escherichia coli [12] were 36 mm and 40 mm, respectively. Besides, the CFU in the experiment with Escherichia coli [4] is 1 10^2/ml; in the experiment on Escherichia coli [5], 1 10^7/ml; with Escherichia coli [6], 1.5 10^9/ml; in the experiment with Escherichia coli [7], 2 10^3/ml; with Escherichia coli [13] it was 3 10^3/ml; in the experiment on Escherichia coli [14] it was 0 mL⁻¹. Moreover, the results for the CFU in the experiment on Escherichia coli [15], with Escherichia coli [16] and with Escherichia coli [17] were 7 10^3/ml, 1 10^4/ml and 6 10^9/ml, respectively.

On to `CCn1cc(C(=O)O)c(=O)c2cc(F)c(N3CCNCC3)cc21` [NORFLOXACIN], for which the CFU is 4 10^9/ml in the experiment with Escherichia coli [18]; 1 10^6/ml with Escherichia coli [19]; 2 10^8/ml with Escherichia coli [20]; 0 mL⁻¹ with Escherichia coli [21]; 0 mL⁻¹ in the experiment on Escherichia coli [22]; 0 mL⁻¹ with Escherichia coli [24]. Moreover, the CFU with Escherichia coli [28] is 6 10^8/ml; in the experiment on Escherichia coli [29], 4 10^6/ml; with Escherichia coli [30], 0 mL⁻¹. The inhibition zone (IZ) in the experiment with Escherichia coli [23] is 32 mm; in the experiment on Escherichia coli [25] it was 40 mm; in the experiment with Escherichia coli [26] it was 29 mm; in the experiment with Escherichia coli [27], 44 mm.
